Screen size: about 330,000 compounds; about 300 (0.091%) were called active. Only a selection was taken, and actives are over-represented in it overall. Values without a mark were called inactive.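 The calls were made as follows: active = percent activation above the screen-wide mean plus 3 SD (cut at about 25% in these data); inactive = the rest.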
Target: Caspase-7 (Homo sapiens) (UniProt P55210)
Assay: procaspase-7 activators, primary screen, counter-screen for procaspase-3 activator project, biochemical, absorbance, HTS, human (AID 463210)
Conditions: recombinant procaspase-7, Ac-DEVD-pNA absorbance 405 nm; at 8.5 µM; stronger effect = higher value; D23A/D198A/D206A triple mutant, cannot self-cleave; scale: DMSO 0, 5 µM enzyme 100
In short: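 Test system: Procaspase-7 triple mutant (PC-7 D3A). Also added: Ac-DEVD-pNA substrate, 400 µM as added. Schedule: 1 h enzyme–compound preincubation and 2 h substrate reaction, both 25 °C. Signal: p-Nitroaniline absorbance at 405 nm, read at 0 and 120 min. Control set: low DMSO alone, high DMSO plus 5 µM PC-7.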

Caspase-7 (Homo sapiens), sequence (P55210 whole entry D23A/D198A/D206A): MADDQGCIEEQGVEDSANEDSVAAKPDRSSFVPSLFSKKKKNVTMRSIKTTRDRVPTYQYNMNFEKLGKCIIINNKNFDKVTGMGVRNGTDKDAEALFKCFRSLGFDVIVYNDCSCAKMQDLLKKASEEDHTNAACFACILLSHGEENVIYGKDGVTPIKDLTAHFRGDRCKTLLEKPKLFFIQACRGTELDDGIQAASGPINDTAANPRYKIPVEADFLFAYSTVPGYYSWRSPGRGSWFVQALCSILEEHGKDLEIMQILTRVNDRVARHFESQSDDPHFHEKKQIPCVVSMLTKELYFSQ

| Structure (SMILES) | activation |
| --- | --- |
| Cn1cnnc1Sc1ccc(S(C)(=O)=O)cc1[N+](=O)[O-] | 6.34% |
| Cc1c(C(=O)N(Cc2ccccc2)Cc2cccnc2)cnn1-c1ccc(F)cc1 | 3.32% |
| Cc1ccc(S(=O)(=O)NCC(=O)N(CC(=O)NCC2CCCO2)c2cccc(F)c2)cc1 (stereo not given) | -1.1% |
| CCOC(=O)C1=C(CN2CCc3ccccc32)NC(=O)NC1c1cc(C)ccc1C (stereo not given) | 1.19% |
| Cc1ccccc1N(C(=O)CNC(=O)c1cccs1)C(C(=O)NC1CCCC1)c1ccncc1 (stereo not given) | 2.19% |
| CCOC(=O)CN1C(=O)C(=O)c2cc(C)ccc21 | 3.45% |
| COc1cccc(CNC(=O)CN(C)S(=O)(=O)c2ccc3c(c2)c(=O)n(C)c(=O)n3C)c1 | 3.47% |
| COc1ccc(NC(=O)CNC(=O)Cn2ccc3ccccc3c2=O)c(OC)c1 | -4.04% |
| O=C(COc1cccc2c1CCNC2=O)NC1CCCCC1 | -3.37% |
| CC(=O)N1c2ccc(S(=O)(=O)N3CCCC(C(=O)NCc4ccc(Cl)cc4)C3)cc2CC1C (stereo not given) | 1.56% |
| COc1ccc(C(O)(C2CCCCC2)C(CN2CCCC2)c2ccccc2)cc1 (stereo not given) | 0.02% |
| CCOc1cc(C(=O)Nc2c(C)ccc3nsnc23)cc(OCC)c1OCC | -0.81% |
| COc1ccccc1N1CCN(c2nc(C)cc(=O)[nH]2)CC1 | 14.3% |
| COc1ccc(CCNC(=O)CN2C(=O)COc3ccc(S(=O)(=O)N4CCCC4)cc32)cc1OC | -1.51% |
| Cc1ccc(S(=O)(=O)N(CC(=O)NCCSC2CCCCC2)c2ccccc2F)cc1 | 12.3% |
| O=C(NC1CCCC1)C(NS(=O)(=O)c1ccc(Br)s1)c1ccccc1 (stereo not given) | -4.82% |
| CCCn1c(C)cc(/C=C(\C#N)C(=O)OCC(=O)N(C)c2c(N)n(Cc3ccccc3)c(=O)[nH]c2=O)c1C | -1.74% |
| O=C1OCCN1C(=O)[C@H]1[C@H](c2ccc(F)cc2)C(c2ccccc2)=NN1c1ccc(Br)cc1 | 28.9% (active) |
| CCOC(=O)N1CCN(Cc2nnc(-c3ccccc3Cl)o2)CC1 | -1.71% |
| CSCc1cc(N2CCOCC2)nc(SCc2ccc(Cl)cc2Cl)n1 | -1.6% |
| Cc1ncn2cc(-c3ccc(Cl)cc3Cl)[nH]c(=O)c12 | 10.9% |
| Cn1nc(C(F)(F)F)c(-c2ccc(F)cc2)c1NC(=O)CSCC(=O)O | 3.17% |
| COc1ccc(-c2sc3ccc(OC)cc3c2C#Cc2ccccn2)cc1 | 25.1% |

| Structure (SMILES) | activation |
| --- | --- |
| O=C1CN(C(=O)c2cc(F)cc(F)c2)c2ccccc2N1 | 2.59% |
| CCOc1cc(C(=O)OCC(=O)Nc2cccc(C)c2)ccc1OCC(=O)N1CCOCC1 | 15.3% |
| O=S(=O)(NCCSc1ccccn1)c1ccc(Cl)cc1 | -2.06% |
| COc1ccc(CN(C)Cc2nc3cc(OC)c(OC)cc3c(=O)[nH]2)c(OC)c1 | 4.38% |
| Cc1ccc(Cc2cncc(O)c2)cc1S(=O)(=O)O | 10.6% |
| CCn1c(O)c2ccc(C(=O)N=NC(=O)c3cccnc3)cc2c1O | -2.1% |
| OCCC1CN(Cc2cccn2-c2nccs2)CCN1CCc1ccccc1 (stereo not given) | 3.58% |
| COc1ccc(-n2cc(CNC3CCOCC3)c(-c3cccc(F)c3)n2)cc1 | -1.78% |
| COc1ccc2c(c1)C(NS(=O)(=O)OCC(Cl)(Cl)Cl)CCC2 (stereo not given) | -4.56% |
| Cc1cccc(-n2c(SCC(=O)Nc3cccc(S(=O)(=O)NC4=NCCCCC4)c3)nc3ccccc3c2=O)c1C | -0.51% |
| CCOC(=O)C1(CCOC)CCN(Cc2cc3ccccc3s2)CC1 | 31.9% (active) |
| CC1=C(N2CCN(c3ncccn3)CC2)CCC1=O | -1.68% |
| CCOC(=O)C1(CCOC)CCN(Cc2ccc(C(=O)OC)cc2)CC1 | 1.4% |
| CCNS(=O)(=O)c1ccc(NC(=O)c2cncc(Br)c2)cc1 | 3.96% |
| COc1ccc(CNS(=O)(=O)c2cc(-c3cc(C)no3)ccc2C(C)C)cc1 | 7.17% |
| CNS(=O)(=O)c1cccc(C(=O)NCC2CCCCC2)c1 | 1.69% |
| CCOC(=O)N1CCN(C(=O)c2ccccc2SCC(=O)NCC2CCCCC2)CC1 | -1.95% |
| CC(=O)Nc1ccc(NS(=O)(=O)c2cc(C)sc2C)cc1 | 4.24% |
| Cc1nc(SCC(=O)N2CCc3ccccc3C2)c2c(C)c(C)sc2n1 | 18.1% |
| CC(C)(C)c1ccc(/C=C2\Oc3c(ccc(O)c3CN3CCN(CCO)CC3)C2=O)cc1 | -5.14% |
| COc1ccc(S(=O)(=O)NCCOc2ccccc2)cc1F | -0.02% |
| S=C(Nc1ccc(Br)cc1)NC1CCN(Cc2ccccc2)CC1 | -4.11% |

From PubChem BioAssay AID463210 (The Scripps Research Institute Molecular Screening Center, 2010)
